# Assay results collected from several papers.
# Cell line: HepG2
# Read-out: cell growth or viability
Compound,method,time,IC50
COc1ccc(-c2cc(-c3c(OC)cccc3OC)c3c(=O)[nH]c(=O)[nH]c3n2)cc1,MTT,48 h,36.5 µM
CN(C)c1cc(NC(=O)Cc2cccnc2)c(O)c2c1C[C@H]1C[C@H]3[C@H](N(C)C)C(O)=C(C(N)=O)C(=O)[C@@]3(O)C(O)=C1C2=O,ATP luminescence,72 h,> 200 µg/mL
COc1nc(NCc2cn(-c3ccc(C(=O)Nc4ccc(C(F)(F)F)cc4)cc3)nn2)nc(OC)n1,MTT,72 h,0.0651 µM
CN(C)c1cc(NC(=O)Cc2cncnc2)c(O)c2c1C[C@H]1C[C@H]3[C@H](N(C)C)C(O)=C(C(N)=O)C(=O)[C@@]3(O)C(O)=C1C2=O,ATP luminescence,72 h,84.8 µg/mL
COc1ccc2[nH]c(C(=O)Nc3nc(CC(=O)O)cs3)cc2c1,MTT,24 h,59.8 µM
COc1ccc(-c2cc(-c3ccc(OC)cc3)c3c(=O)[nH]c(=O)[nH]c3n2)cc1,MTT,48 h,9.62 µM
COc1cccc2c1C(=O)c1c(O)c3c(c(O)c1C2=O)C[C@@](O)(C(=O)CO)C[C@@H]3O[C@H]1C[C@H](N)[C@H](O)[C@H](C)O1,MTT,72 h,0.54 µM
CN(C)c1cc(NC(=O)c2ccccc2)c(O)c2c1C[C@H]1C[C@H]3[C@H](N(C)C)C(O)=C(C(N)=O)C(=O)[C@@]3(O)C(O)=C1C2=O,ATP luminescence,72 h,21.3 µg/mL
CCCOc1nc(-c2cccc(O)c2)cc(-c2cc3ccccc3nc2N2CCOCC2)c1C#N,MTT,72 h,0.269 µM
Cc1ccc(-c2cc(-c3ccc(Cl)c(F)c3)c3c(=O)[nH]c(=O)[nH]c3n2)cc1,MTT,48 h,15.7 µM
COc1ccc(C2CC(c3ccc(Nc4nnc(-c5ccc(Cl)cc5)c5ccccc45)cc3)=NN2)cc1 (centres unmarked),MTT,72 h,0.19 µM
CN(C)c1cc(NC(=O)Cc2ncccn2)c(O)c2c1C[C@H]1C[C@H]3[C@H](N(C)C)C(O)=C(C(N)=O)C(=O)[C@@]3(O)C(O)=C1C2=O,ATP luminescence,72 h,108 µg/mL
COc1ccc(-c2cc(-c3cccc(Br)c3)c3c(=O)n(C)c(=O)n(C)c3n2)cc1,MTT,48 h,12.4 µM
CN(C)c1cc(NC(=O)Cc2ccncn2)c(O)c2c1C[C@H]1C[C@H]3[C@H](N(C)C)C(O)=C(C(N)=O)C(=O)[C@@]3(O)C(O)=C1C2=O,ATP luminescence,72 h,> 200 µg/mL
Cc1ccc(-c2cc(-c3ccc(N(C)C)cc3)c3c(=O)n(C)c(=O)n(C)c3n2)cc1,MTT,48 h,14.4 µM
COc1ccc2[nH]c(C(=O)Nc3nc(CC(=O)NO)cs3)cc2c1,MTT,24 h,13.3 µM
COc1ccc(-c2cc(-c3ccccc3Cl)c3c(=O)[nH]c(=O)[nH]c3n2)cc1,MTT,48 h,18.9 µM
C[C@H](CCC(=O)O)[C@H]1CC[C@H]2[C@@H]3CC[C@@H]4C[C@H](O)CC[C@]4(C)[C@H]3CC[C@]12C,MTT,72 h,52 µM
CN(C)c1ccc(O)c2c1C[C@H]1C[C@H]3[C@H](N(C)C)C(O)=C(C(N)=O)C(=O)[C@@]3(O)C(O)=C1C2=O,ATP luminescence,72 h,> 200 µg/mL
COc1ccc(-c2cc(-c3c(OC)cccc3OC)c3c(=O)n(C)c(=O)n(C)c3n2)cc1,MTT,48 h,10.5 µM
O=C(Cc1csc(NC(=O)c2cc3ccccc3[nH]2)n1)NO,MTT,24 h,67.9 µM
CN(C)c1cc(NC(=O)CNC(C)(C)C)c(O)c2c1C[C@H]1C[C@H]3[C@H](N(C)C)C(O)=C(C(N)=O)C(=O)[C@@]3(O)C(O)=C1C2=O,ATP luminescence,72 h,> 200 µg/mL
CCCOc1nc(-c2cccc(O)c2)cc(-c2cc3cc(Cl)ccc3nc2N2CCOCC2)c1C#N,MTT,72 h,0.084 µM
